Assay results as given in ChEMBL document CHEMBL3124772, “Design, synthesis, and evaluation of conformationally restricted acetanilides as potent and selective β3 adrenergic receptor agonists for the treatment of overactive bladder” (J Med Chem, 2014).
pEC50, pIC50: −log10 of the molar value.

Tests used:
[1] = Half life in Sprague-Dawley rat at 1 mg/kg, iv and 2 mg/kg, po; format: ADME, organism-based; conditions: in vivo
[2] = Plasma clearance in Sprague-Dawley rat at 1 mg/kg, iv and 2 mg/kg, po; format: ADME, organism-based
[3] = Oral bioavailability in Sprague-Dawley rat at 2 mg/kg; format: ADME, organism-based; conditions: in vivo
[4] = biological target: T1, Beta-3 adrenergic receptor (Homo sapiens, UniProt P13945); assay: Agonist activity at human beta-3 adrenergic receptor expressed in CHO cells assessed as increase in intracellular cAMP accumulation after 30 mins by time-resolved fluorescence assay; format: functional, cell-based
Method in brief: (§1)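 CHO cells stably transfected with cloned β3-AR, harvested after 3 days subculture with enzyme-free dissociation, 6000 cells in HBSS with 5 mM HEPES, 0.1% BSA and 0.6 mM IBMX. Ligand at 10⁻¹⁰ to 10⁻⁵ M final, 30 min room temperature with labeled cAMP antibody; LANCE TR-FRET read after 1 h detection, cAMP from standard curve.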
Target sequence in this assay (P13945 whole entry): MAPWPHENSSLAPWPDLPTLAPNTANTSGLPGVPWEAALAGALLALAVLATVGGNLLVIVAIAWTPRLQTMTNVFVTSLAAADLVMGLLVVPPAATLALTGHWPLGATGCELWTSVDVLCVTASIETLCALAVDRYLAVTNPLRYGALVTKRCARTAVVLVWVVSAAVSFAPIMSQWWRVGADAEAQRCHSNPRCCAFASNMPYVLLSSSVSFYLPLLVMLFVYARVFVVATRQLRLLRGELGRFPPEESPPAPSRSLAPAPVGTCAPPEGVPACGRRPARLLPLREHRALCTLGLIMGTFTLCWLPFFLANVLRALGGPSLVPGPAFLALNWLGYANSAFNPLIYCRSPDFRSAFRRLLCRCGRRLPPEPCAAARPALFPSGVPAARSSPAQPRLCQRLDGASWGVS

[5] = biological target: Beta-2 adrenergic receptor (Homo sapiens, UniProt P07550); assay: Displacement of [125I]-cyanopindolol from recombinant human beta-2 adrenergic receptor expressed in CHO cell membranes after 1 hr by scintillation counting analysis
[6] = biological target: T1, Beta-3 adrenergic receptor; assay: Agonist activity at human beta-3 adrenergic receptor expressed in CHO cells assessed as increase in intracellular cAMP accumulation at 10^-10 to 10^-5 M after 30 mins by time-resolved fluorescence assay relative to R-(-)isoproterenol; format: functional, cell-based; method in brief: as §1
Target sequence in this assay (P13945 whole entry, looked up): as the sequence (P13945 whole entry) above

[7] = biological target: Beta-1 adrenergic receptor (Homo sapiens, UniProt P08588); assay: Displacement of [125I]-cyanopindolol from recombinant human beta-1 adrenergic receptor expressed in CHO cell membranes after 1 hr by scintillation counting analysis
[8] = (§2) Fraction unbound in Sprague-Dawley rat plasma at 1 mg/kg, iv and 2 mg/kg, po; format: ADME, organism-based; conditions: Sprague-Dawley, plasma
[9] = Intrinsic clearance in rat liver microsomes; format: ADME; conditions: read-out: CLH
[10] = Apparent permeability in MDCK2 cells; format: ADME, cell-based, Canis lupus familiaris, MDCK-II; conditions: dog, MDCK
[11] = biological target: Voltage-gated inwardly rectifying potassium channel KCNH2 (Homo sapiens, UniProt Q12809); assay: Inhibition of human ERG
[12] = biological target: Cytochrome P450 2C9 (Homo sapiens, UniProt P11712); assay: Inhibition of CYP2C9 in human liver microsomes assessed as diclofenac alpha'-hydroxylation; format: ADME
[13] = species: Homo sapiens; assay: Selectivity ratio of IC50 for human SERT to EC50 for human beta-3 adrenergic receptor
[14] = biological target: Voltage-dependent L-type calcium channel subunit alpha-1C (Homo sapiens, UniProt Q13936); assay: Displacement of [3H]-diltiazem from human CaV1.2
[15] = biological target: Cytochrome P450 3A4 (Homo sapiens, UniProt P08684); assay: Inhibition of CYP3A4 in human liver microsomes assessed as testosterone 6beta-hydroxylation; format: ADME
[16] = biological target: Sodium channel protein type 5 subunit alpha (Homo sapiens, UniProt Q14524); assay: Inhibition of human NaV1.5
[17] = biological target: Sodium-dependent serotonin transporter (Homo sapiens, UniProt P31645); assay: Inhibition of human SERT expressed in HEK293 cells incubated for 30 mins prior to fluorescent substrate addition measured after 30 mins by fluorescent dye uptake assay; format: cell-based
Method in brief: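 HEK293 stably expressing human SERT, 20000 cells/well plated overnight at 37 °C, then in HBSS with 20 mM HEPES and 0.1% BSA. Compound added from 100× DMSO stock, 30 min at 37 °C, then fluorescent transporter substrate for 30 more min. Fluorescence read at 440/520 nm, normalized to DMSO (0%) and 10 μM fluoxetine (100%), four-parameter fit for IC50.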

[18] = biological target: Cytochrome P450 2D6 (Homo sapiens, UniProt P10635); assay: Inhibition of CYP2D6 in human liver microsomes assessed as dextromethorphan O-demethylation; format: ADME
[19] = system: Plasma; assay: as §2; format: ADME, organism-based; conditions: in vivo, BLD = below limit of detection
[20] = biological target: Beta-3 adrenergic receptor (Canis lupus familiaris) (UniProt O02662); assay: Agonist activity at dog beta-3 adrenergic receptor expressed in CHO cells assessed as increase in intracellular cAMP accumulation at 10^-10 to 10^-5 M after 30 mins by time-resolved fluorescence assay relative to R-(-)isoproterenol; format: functional, cell-based; method in brief: as §1
[21] = biological target: Beta-3 adrenergic receptor (Macaca mulatta, UniProt Q28524); assay: Agonist activity at rhesus monkey beta-3 adrenergic receptor expressed in CHO cells assessed as increase in intracellular cAMP accumulation after 30 mins by time-resolved fluorescence assay; format: functional, cell-based; method in brief: as §1
[22] = biological target: Beta-3 adrenergic receptor (Rattus norvegicus) (UniProt P26255); assay: Agonist activity at rat beta-3 adrenergic receptor expressed in CHO cells assessed as increase in intracellular cAMP accumulation at 10^-10 to 10^-5 M after 30 mins by time-resolved fluorescence assay relative to R-(-)isoproterenol; format: functional, cell-based; method in brief: as §1
[23] = biological target: Beta-3 adrenergic receptor (Rattus norvegicus, UniProt P26255); assay: Agonist activity at rat beta-3 adrenergic receptor expressed in CHO cells assessed as increase in intracellular cAMP accumulation after 30 mins by time-resolved fluorescence assay; format: functional, cell-based; method in brief: as §1
[24] = biological target: Beta-3 adrenergic receptor (Macaca mulatta) (UniProt Q28524); assay: Agonist activity at rhesus monkey beta-3 adrenergic receptor expressed in CHO cells assessed as increase in intracellular cAMP accumulation at 10^-10 to 10^-5 M after 30 mins by time-resolved fluorescence assay relative to R-(-)isoproterenol; format: functional, cell-based; method in brief: as §1
[25] = biological target: Beta-3 adrenergic receptor (Canis lupus familiaris, UniProt O02662); assay: Agonist activity at dog beta-3 adrenergic receptor expressed in CHO cells assessed as increase in intracellular cAMP accumulation after 30 mins by time-resolved fluorescence assay; format: functional, cell-based; method in brief: as §1

Cytochrome P450 2C9, sequence (P11712 whole entry): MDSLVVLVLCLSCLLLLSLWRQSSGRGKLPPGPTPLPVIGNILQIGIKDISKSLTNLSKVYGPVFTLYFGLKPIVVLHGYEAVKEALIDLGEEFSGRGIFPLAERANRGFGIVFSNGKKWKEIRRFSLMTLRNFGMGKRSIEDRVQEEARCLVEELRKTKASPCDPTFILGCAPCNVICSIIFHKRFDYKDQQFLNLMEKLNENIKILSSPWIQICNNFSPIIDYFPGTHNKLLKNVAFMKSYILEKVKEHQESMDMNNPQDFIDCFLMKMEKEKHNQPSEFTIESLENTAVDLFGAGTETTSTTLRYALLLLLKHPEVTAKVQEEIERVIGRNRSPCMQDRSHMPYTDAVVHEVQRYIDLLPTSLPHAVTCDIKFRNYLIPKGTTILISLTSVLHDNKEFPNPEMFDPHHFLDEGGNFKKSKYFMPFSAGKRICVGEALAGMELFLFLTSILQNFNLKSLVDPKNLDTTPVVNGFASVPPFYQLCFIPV
Sodium channel protein type 5 subunit alpha, sequence (Q14524 whole entry): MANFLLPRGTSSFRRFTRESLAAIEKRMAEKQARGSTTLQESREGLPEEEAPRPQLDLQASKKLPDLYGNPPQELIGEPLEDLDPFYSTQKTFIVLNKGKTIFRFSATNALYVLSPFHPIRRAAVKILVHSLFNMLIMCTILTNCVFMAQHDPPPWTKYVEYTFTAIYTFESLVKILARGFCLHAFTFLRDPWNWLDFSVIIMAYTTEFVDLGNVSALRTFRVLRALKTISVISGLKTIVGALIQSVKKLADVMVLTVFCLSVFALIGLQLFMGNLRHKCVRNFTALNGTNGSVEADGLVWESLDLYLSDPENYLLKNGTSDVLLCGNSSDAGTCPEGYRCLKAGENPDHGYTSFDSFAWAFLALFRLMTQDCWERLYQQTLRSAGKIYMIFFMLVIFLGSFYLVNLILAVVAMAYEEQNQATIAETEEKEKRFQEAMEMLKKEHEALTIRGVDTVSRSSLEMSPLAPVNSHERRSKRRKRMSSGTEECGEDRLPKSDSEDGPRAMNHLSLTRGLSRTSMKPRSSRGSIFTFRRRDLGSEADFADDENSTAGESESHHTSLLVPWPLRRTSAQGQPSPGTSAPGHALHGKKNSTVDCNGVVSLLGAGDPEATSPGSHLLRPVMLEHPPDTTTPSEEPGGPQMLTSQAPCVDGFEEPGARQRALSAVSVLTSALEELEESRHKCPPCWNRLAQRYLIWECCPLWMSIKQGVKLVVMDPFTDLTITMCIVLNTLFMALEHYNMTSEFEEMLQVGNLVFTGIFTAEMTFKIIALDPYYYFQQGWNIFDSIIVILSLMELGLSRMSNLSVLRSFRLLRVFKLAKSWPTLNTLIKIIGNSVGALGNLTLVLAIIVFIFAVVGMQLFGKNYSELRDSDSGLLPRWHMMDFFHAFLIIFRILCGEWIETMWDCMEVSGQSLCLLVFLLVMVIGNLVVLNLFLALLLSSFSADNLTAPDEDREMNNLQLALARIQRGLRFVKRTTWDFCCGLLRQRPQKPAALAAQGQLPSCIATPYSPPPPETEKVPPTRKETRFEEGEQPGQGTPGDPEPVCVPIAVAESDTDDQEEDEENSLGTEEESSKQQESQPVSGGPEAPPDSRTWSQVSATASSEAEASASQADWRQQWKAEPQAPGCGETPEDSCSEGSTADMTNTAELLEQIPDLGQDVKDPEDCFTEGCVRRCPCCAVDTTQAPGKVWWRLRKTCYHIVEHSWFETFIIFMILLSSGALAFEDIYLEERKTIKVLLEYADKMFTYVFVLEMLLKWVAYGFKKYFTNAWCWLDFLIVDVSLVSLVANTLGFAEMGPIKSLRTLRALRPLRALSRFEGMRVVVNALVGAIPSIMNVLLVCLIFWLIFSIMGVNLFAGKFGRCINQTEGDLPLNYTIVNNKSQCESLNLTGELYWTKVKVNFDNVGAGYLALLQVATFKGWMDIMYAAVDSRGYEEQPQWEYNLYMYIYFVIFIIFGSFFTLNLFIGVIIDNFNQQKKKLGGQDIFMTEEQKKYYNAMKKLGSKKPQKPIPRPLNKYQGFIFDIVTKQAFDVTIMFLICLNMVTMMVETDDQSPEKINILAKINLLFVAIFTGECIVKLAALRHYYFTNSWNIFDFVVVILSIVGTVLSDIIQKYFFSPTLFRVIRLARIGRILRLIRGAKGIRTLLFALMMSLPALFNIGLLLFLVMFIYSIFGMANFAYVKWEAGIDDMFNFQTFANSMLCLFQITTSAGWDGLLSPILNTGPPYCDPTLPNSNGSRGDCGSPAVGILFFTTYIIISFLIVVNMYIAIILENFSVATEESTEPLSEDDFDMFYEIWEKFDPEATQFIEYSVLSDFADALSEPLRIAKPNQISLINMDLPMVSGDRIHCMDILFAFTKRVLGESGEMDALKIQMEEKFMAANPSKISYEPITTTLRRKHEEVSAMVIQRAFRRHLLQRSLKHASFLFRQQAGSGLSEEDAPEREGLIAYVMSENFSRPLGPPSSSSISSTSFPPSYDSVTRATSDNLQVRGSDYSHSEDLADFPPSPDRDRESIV
Cytochrome P450 3A4, sequence (P08684 whole entry): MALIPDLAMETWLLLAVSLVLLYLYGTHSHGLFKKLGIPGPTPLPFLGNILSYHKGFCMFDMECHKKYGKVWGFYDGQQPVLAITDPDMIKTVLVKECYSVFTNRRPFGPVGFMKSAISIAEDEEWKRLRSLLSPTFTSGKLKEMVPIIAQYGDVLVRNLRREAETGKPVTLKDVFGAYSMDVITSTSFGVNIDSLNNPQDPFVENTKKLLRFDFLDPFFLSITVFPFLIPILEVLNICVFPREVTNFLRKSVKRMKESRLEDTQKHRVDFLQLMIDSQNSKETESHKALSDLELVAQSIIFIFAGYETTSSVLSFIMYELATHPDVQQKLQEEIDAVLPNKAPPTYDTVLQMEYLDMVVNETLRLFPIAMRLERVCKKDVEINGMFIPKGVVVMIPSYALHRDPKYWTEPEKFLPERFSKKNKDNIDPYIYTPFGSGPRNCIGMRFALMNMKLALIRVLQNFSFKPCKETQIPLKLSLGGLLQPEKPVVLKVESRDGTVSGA
Sodium-dependent serotonin transporter, sequence (P31645 whole entry): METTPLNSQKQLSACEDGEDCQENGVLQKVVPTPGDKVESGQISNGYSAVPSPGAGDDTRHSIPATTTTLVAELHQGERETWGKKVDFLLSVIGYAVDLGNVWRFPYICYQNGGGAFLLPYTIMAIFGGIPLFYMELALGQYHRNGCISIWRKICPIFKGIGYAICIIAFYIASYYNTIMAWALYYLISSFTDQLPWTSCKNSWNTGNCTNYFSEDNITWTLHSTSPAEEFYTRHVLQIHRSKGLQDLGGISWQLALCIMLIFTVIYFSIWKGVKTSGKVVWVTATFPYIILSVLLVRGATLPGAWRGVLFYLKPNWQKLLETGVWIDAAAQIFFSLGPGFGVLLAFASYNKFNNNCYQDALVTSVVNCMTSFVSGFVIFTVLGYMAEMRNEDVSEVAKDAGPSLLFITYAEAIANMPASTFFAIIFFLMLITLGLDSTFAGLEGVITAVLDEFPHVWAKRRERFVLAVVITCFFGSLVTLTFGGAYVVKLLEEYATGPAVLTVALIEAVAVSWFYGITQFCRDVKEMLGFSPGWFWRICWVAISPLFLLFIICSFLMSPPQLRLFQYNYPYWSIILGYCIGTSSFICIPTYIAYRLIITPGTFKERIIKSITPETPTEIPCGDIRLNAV
Beta-2 adrenergic receptor, sequence (P07550 whole entry): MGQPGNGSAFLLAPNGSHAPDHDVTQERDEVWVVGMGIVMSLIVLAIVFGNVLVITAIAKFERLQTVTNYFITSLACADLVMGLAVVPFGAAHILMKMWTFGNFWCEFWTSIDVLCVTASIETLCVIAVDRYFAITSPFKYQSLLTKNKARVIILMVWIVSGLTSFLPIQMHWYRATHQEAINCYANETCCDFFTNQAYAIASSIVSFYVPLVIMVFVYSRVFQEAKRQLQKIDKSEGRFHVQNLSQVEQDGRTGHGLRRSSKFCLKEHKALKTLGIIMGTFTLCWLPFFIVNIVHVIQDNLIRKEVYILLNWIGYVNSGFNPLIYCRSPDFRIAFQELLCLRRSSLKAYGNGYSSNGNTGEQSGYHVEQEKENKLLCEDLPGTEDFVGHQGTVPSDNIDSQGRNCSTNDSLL
Beta-1 adrenergic receptor, sequence (P08588 whole entry): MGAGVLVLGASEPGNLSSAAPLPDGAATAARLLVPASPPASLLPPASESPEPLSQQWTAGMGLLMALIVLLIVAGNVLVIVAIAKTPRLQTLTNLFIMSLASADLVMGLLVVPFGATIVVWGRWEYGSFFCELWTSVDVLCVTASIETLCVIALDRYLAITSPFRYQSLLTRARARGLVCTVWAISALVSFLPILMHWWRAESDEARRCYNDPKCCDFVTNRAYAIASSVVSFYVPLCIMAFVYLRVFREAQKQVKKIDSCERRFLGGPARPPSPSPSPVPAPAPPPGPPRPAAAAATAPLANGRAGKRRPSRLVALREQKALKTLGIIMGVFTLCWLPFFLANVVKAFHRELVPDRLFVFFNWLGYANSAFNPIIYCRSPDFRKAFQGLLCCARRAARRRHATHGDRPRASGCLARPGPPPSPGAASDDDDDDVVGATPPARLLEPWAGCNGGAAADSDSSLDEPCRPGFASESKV

Row | SMILES | half-life [1] [h] | clearance [2] [L/h/kg] | pEC50 [4] | pIC50 [5] | Activity [6] [%] | pIC50 [7] | further results
1 | C[C@@H](C(=O)Nc1ccc(C[C@@H]2CC[C@H]([C@H](O)c3cccnc3)N2)cc1)n1cccn1 | 2 | 2.04 | 7.78 | < 4.70 | 102 | < 4.70 | bioavailability [3]: 29%
2 | CCC[C@@H](C(=O)Nc1ccc(C[C@@H]2CC[C@H]([C@H](O)c3ccccc3)N2)cc1)c1csc(N)n1 |  |  | 9.06 | < 4.70 | 66 | < 4.70 | 
3 | O=C(Nc1ccc(C[C@@H]2CC[C@H]([C@H](O)c3ccccc3)N2)cc1)[C@@H]1CCc2scnc21 | 1 | 4.8 | 9.19 | < 4.70 | 101 | < 4.70 | fraction unbound [8]: 0.1; bioavailability [3]: 12%; CLint scaled [9]: 4.08 L/h/kg; Papp [10]: 240 nm/s
4 | O=C(Cn1cccn1)Nc1ccc(C[C@@H]2CC[C@H]([C@H](O)c3cccnc3)N2)cc1 |  |  | 7.12 | < 4.70 | 72 | < 4.70 | 
5 | Nc1nc2c(s1)CC[C@H]2C(=O)Nc1ccc(C[C@@H]2CC[C@H]([C@H](O)c3cccc(F)c3)N2)cc1 |  |  | 10.40 | < 4.70 | 94 | < 4.70 | pIC50 [11]: 5.40
6 | Cc1nc2c(s1)CC[C@H]2C(=O)Nc1ccc(C[C@@H]2CC[C@H]([C@H](O)c3ccccc3)N2)cc1 | 1 | 5.22 | 9.32 | < 4.70 | 96 | < 4.70 | fraction unbound [8]: 0.05; bioavailability [3]: 6%; CLint scaled [9]: 8.1 L/h/kg; Papp [10]: 260 nm/s
7 | C[C@H](C(=O)Nc1ccc(C[C@@H]2CC[C@H]([C@H](O)c3ccccc3)N2)cc1)c1csc(N)n1 |  |  | 9.17 | < 4.70 | 85 | < 4.70 | 
8 | Nc1nc2c(s1)CCCC[C@H]2C(=O)Nc1ccc(C[C@@H]2CC[C@H]([C@H](O)c3ccccc3)N2)cc1 |  |  | 8.73 | < 4.70 | 70 | < 4.70 | 
9 | C[C@@H](C(=O)Nc1ccc(C[C@@H]2CC[C@H]([C@H](O)c3ccccc3)N2)cc1)c1csc(N)n1 |  |  | 9.74 | < 4.70 | 84 | < 4.70 | 
10 | O=C(Nc1ccc(C[C@@H]2CC[C@H]([C@H](O)c3cccnc3)N2)cc1)[C@@H]1CCc2sc(-c3ccc(F)cc3)nc21 |  |  | 8.06 | 5.61 | 15 | 4.87 | 
11 | O=C(Nc1ccc(C[C@@H]2CC[C@H]([C@H](O)c3ccccc3)N2)cc1)[C@@H]1CCc2sc(-c3ccc(F)cc3)nc21 |  |  | 6.73 | 5.60 | 76 | 5.36 | 
12 | Nc1nc2c(s1)CC[C@H]2C(=O)Nc1ccc(C[C@@H]2CC[C@H]([C@H](O)c3ccc(F)cc3)N2)cc1 |  |  | 9.89 | < 4.70 | 72 | < 4.70 | pIC50 [11]: 5.25
13 | CC(C)[C@@H](C(=O)Nc1ccc(C[C@@H]2CC[C@H]([C@H](O)c3ccccc3)N2)cc1)c1csc(N)n1 |  |  | 8.80 | < 4.70 | 85 | < 4.70 | 
14 | Nc1nc2c(s1)CC[C@H]2C(=O)Nc1ccc(C[C@@H]2CC[C@H]([C@H](O)c3cccc(Cl)c3)N2)cc1 |  |  | 9.82 | 5.07 | 93 | < 4.70 | 
15 | CCc1nc2c(s1)CC[C@H]2C(=O)Nc1ccc(C[C@@H]2CC[C@H]([C@H](O)c3ccccc3)N2)cc1 |  |  | 8.71 | < 4.70 | 37 | < 4.70 | 
16 | Cc1nc2c(s1)CC[C@H]2C(=O)Nc1ccc(C[C@@H]2CC[C@H]([C@H](O)c3cccnc3)N2)cc1 | 1 | 1.5 | 8.94 | < 4.70 | 89 | < 4.70 | pIC50 [11]: 4.92; pIC50 [12]: 4.17; fraction unbound [8]: 0.11; bioavailability [3]: 46%; Ratio IC50/EC50 [13]: 77; pIC50 [14]: < 4.52; CLint scaled [9]: 3.72 L/h/kg; pIC50 [15]: 4.38; Papp [10]: 170 nm/s; pIC50 [16]: < 4.52; pIC50 [17]: 7.05; pIC50 [18]: < 4.00
17 | Nc1nc2c(s1)CC[C@H]2C(=O)Nc1ccc(C[C@@H]2CC[C@H]([C@H](O)c3cccnc3)N2)cc1 | 4 | 1.92 | 9.43 | < 4.70 | 101 | < 4.70 | Fu [19]: BLD; bioavailability [3]: 0%; CLint scaled [9]: 3.42 L/h/kg; Papp [10]: < 10 nm/s
18 | Nc1nc(CC(=O)Nc2ccc(C[C@@H]3CCC([C@H](O)c4ccccc4)N3)cc2)cs1 (single isomer, unassigned) | 8 | 0.66 |  | < 4.70 | 92 | < 4.70 | pIC50 [12]: < 4.00; fraction unbound [8]: 0.06; pIC50 [14]: 5.09; CLint scaled [9]: 2.28 L/h/kg; pIC50 [15]: < 4.00; Papp [10]: 50 nm/s; pIC50 [16]: < 4.52; pIC50 [17]: 5.79; pIC50 [18]: 5.66
19 | CC[C@@H](C(=O)Nc1ccc(C[C@@H]2CC[C@H]([C@H](O)c3ccccc3)N2)cc1)c1csc(N)n1 |  |  | 9.08 | < 4.70 | 85 | < 4.70 | 
20 | Nc1nc2c(s1)CC[C@H]2C(=O)Nc1ccc(C[C@@H]2CC[C@H]([C@H](O)c3ccccc3)N2)cc1 | 4 | 3 | 9.82 | < 4.70 | 91 | < 4.70 | pIC50 [11]: 4.90; pIC50 [12]: < 4.00; Activity [20]: 102%; fraction unbound [8]: 0.18; bioavailability [3]: 6%; pEC50 [21]: 10.22; pIC50 [14]: < 4.52; CLint scaled [9]: 3.54 L/h/kg; pIC50 [15]: 4.07; Activity [22]: 100%; pEC50 [23]: 8.89; Papp [10]: 50 nm/s; pIC50 [16]: 5.25; Activity [24]: 78%; pEC50 [25]: 9.72; pIC50 [17]: 5.91; pIC50 [18]: 4.74
21 | O=C(Nc1ccc(C[C@@H]2CC[C@H]([C@H](O)c3cccnc3)N2)cc1)[C@@H]1CCc2sc(C3CC3)nc21 |  |  | 7.91 | < 4.70 | 43 | < 4.70 | 
22 | CCc1nc2c(s1)CC[C@H]2C(=O)Nc1ccc(C[C@@H]2CC[C@H]([C@H](O)c3cccnc3)N2)cc1 |  |  | 7.87 | < 4.70 | 49 | < 4.70 | 
23 | Nc1nc2c(s1)CC[C@@H]2C(=O)Nc1ccc(C[C@@H]2CC[C@H]([C@H](O)c3ccccc3)N2)cc1 |  |  | 7.35 | < 4.70 | 91 | < 4.70 | 
24 | Nc1nc2c(s1)CCC[C@H]2C(=O)Nc1ccc(C[C@@H]2CC[C@H]([C@H](O)c3ccccc3)N2)cc1 | 3 | 11.1 | 9.68 | < 4.70 | 103 | < 4.70 | fraction unbound [8]: 0.14; bioavailability [3]: 0%; CLint scaled [9]: 3.78 L/h/kg; Papp [10]: 50 nm/s
